Data: PMC10788905 (Journal of Medicinal Chemistry, 2023)
Structures can show the parent of a compound that is named as a salt. One block for each compound: values may come before it.

Tests used:
[1] = Liver microsomal stability, mouse and human, UDPGA; format: in vitro ADME; conditions: for half-life at 4.6 μM: mouse and human, liver microsomes with alamethicin, pH 7.5; for m,h-LM % at 120 min / m,h-LM t1/2: mouse and human liver microsomes; for m,h-LM % at 120 min: UDPGA, compound remaining at 120 min; for m,h-LM t1/2: UDPGA cofactor
Summary of the method: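 Phase II: compound from a 10 mM DMSO stock (4.6 μM final) was preincubated 15 min at 37 °C with mouse or human liver microsomes plus alamethicin in 0.1 M Tris-HCl pH 7.5, 10% DMSO. UDPGA, D-saccharic acid lactone and MgCl₂ were added and incubated 2 h at 37 °C. Samples at 0–120 min were quenched in cold MeCN with internal standard. No-cofactor matrix controls were run. Mean of ≥2 experiments, duplicates.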

xenograft models = conditions: doses lower than 50 mg/kg (ip daily); cited from earlier work
[2] = system: human ether-a-go-go-related gene (hERG) potassium channel; conditions: cited from earlier work
BT-474 cells = test: Apoptosis in BT-474; format: cell-based, human; conditions: BT-474, different concentrations, 24 h
Summary of the method: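 Poly-caspase activity detected with a live-cell red/green caspase apoptosis detection kit. Cleaved PARP measured by immunoblot in TBS-T with 5% BSA: primary antibody 1:2000, GAPDH loading control 1:100000, HRP-conjugated secondaries 1:10000.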

A375 xenografts = test: A375 subcutaneous xenograft model; format: in vivo, female NMRI-Foxn1nu mice
[3] = system: melanoma A375 cells expressing GFP-LC3; test: GFP-LC3 reporter autophagy assay; format: cell-based, human; conditions: 24 h treatment; for GFP-LC3-positive autophagosomes (fluorescent dots per cell): different concentrations
Summary of the method: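 A375 melanoma cells were stably transfected with EGFP-LC3B and G418-selected; the clone used was validated with 10 μM chloroquine. Cells on glass-bottom plates were exposed to varied compound concentrations for 24 h, fixed in 4% PFA and Hoechst 33342-stained. GFP-LC3 perinuclear dots per cell were counted by fluorescence microscopy, ten fields per dose, four independent replicates.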

Tolerability studies = format: in vivo, female CD1 mice; conditions: for reduction in body weight: after 8 days
Summary of the method: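 Female CD1 mice (8–9 weeks, 4-day acclimation), 3 per group, received ip compound in saline; controls got saline ip daily. Regimens: 138 μmol/kg daily or every other day; 69 μmol/kg daily or 3 days on/2 off, over an 8-day period. Behavior, body weight, food and water intake were recorded daily. Weight on the pre-treatment day was set to 100%.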

breast cancer BT-474 = conditions: after 72 h treatment; cited from earlier work
several tumor cell lines = conditions: cited from earlier work
[4] = 30 mg/kg ip, 3/5 d schedule, day 15

SMILES: CN1CCC(Cc2ccc(F)c(CNC3(c4ccc(F)cc4)CCCC3)c2)CC1 [Compound 14, N-[[2-Fluoro-5-[(1-methyl-4-piperidyl)methyl]phenyl]methyl]-1-(4-fluorophenyl)cyclopentanamine Dihydrochloride]
half-life at 4.6 μM [1]: > 2 h

SMILES: CCN(CC)CCCC(C)Nc1ccnc2cc(Cl)ccc12 (stereo not shown) [CQ, Chloroquine]
efficacy in xenograft models (xenograft models): completely ineffective
concentrations blocking hERG activity [2]: single-digit

SMILES: COc1cc(F)ccc1C1(NCc2ccc(F)c(CC3CCN(C)CC3)c2)CCCC1 [Compound 22, 1-(4-Fluoro-2-methoxy-phenyl)-N-[[4-fluoro-3-[(1-methyl-4-piperidyl)methyl]phenyl]methyl]cyclopentanamine Dihydrochloride]
half-life at 4.6 μM [1]: > 2 h

SMILES: CN1CCC(Cc2cc(CNC3(c4ccc(F)cc4)CCCC3)ccc2F)CC1 [Compound 11, N-[[4-Fluoro-3-[(1-methyl-4-piperidyl)methyl]phenyl]methyl]-1-(4-fluorophenyl)cyclopentanamine Dihydrochloride]
half-life at 4.6 μM [1]: > 2 h

SMILES: CN1CCC(Cc2ccc(O)c(CNC3(c4ccc(F)cc4)CCCC3)c2)CC1 [Compound 15, 2-[[[1-(4-Fluorophenyl)cyclopentyl]amino]methyl]-4-[(1-methyl-4-piperidyl)methyl]phenol Dihydrochloride]
half-life at 4.6 μM [1]: > 2 h

SMILES: Fc1ccc(C2(NCc3ccc(F)c(CC4CCNCC4)c3)CCCC2)cc1 [Compound 24, 1-(4-Fluorophenyl)-N-[[4-fluoro-3-(4-piperidylmethyl)phenyl]methyl]cyclopentanamine Dihydrochloride]
m,h-LM t1/2 [1]: > 2 h
half-life at 4.6 μM [1]: > 2 h
caspase-activity and cleaved PARP protein levels (BT-474 cells): dose-dependent induction
tumor expression of REV-ERB target genes BMAL1 and PEPCK (A375 xenografts; 30 mg/kg ip for 2 days, tumors collected after 48 h, versus control): significantly higher expression
average tumor volume (excised tumors) (A375 xenografts; [4]): 307.7 mm^3
average tumor weight (A375 xenografts; [4]): 0.365 g
effects on body weight (A375 xenografts; 30 mg/kg ip, 3/5 d schedule, mice bearing A375 xenografts): negligible effects
increase in fluorescent dots compared with 1e ([3]; all the doses tested): significantly higher increase
GFP-LC3-positive autophagosomes (fluorescent dots per cell) [3]: dose-dependent accumulation
reduction in body weight (Tolerability studies; 69 μmol/kg (31 mg/kg) ip daily): ≤ 5%
tolerability (body weight, water and food intake) (Tolerability studies; 69 μmol/kg (31 mg/kg) ip, 3/5 d schedule, 15-day period): well tolerated
signs of arched backs and lethargy (Tolerability studies; 138 μmol/kg (62 mg/kg) ip daily): did not observe clear signs of arched backs and lethargy
animal body weight (Tolerability studies; 138 μmol/kg (62 mg/kg) ip daily, after 2 days of treatment): significantly reduced
reduction in body weight (Tolerability studies; 138 μmol/kg (62 mg/kg) ip every other day): ≤ 5%

SMILES: CN1CCN(Cc2cc(CNC3(c4ccccc4F)CCCC3)ccc2O)CC1 [Compound 1a, 4-[[[1-(2-fluorophenyl)cyclopentyl]amino]methyl]-2-[(4-methylpiperazin-1-yl)methyl]phenol]
IC50 (breast cancer BT-474): 30.1 µM

SMILES: Fc1ccc(C2(NCc3cc(CC4CCNCC4)ccc3F)CCCC2)cc1 [Compound 25, 1-(4-Fluorophenyl)-N-[[2-fluoro-5-(4-piperidylmethyl)phenyl]methyl]cyclopentanamine Dihydrochloride]
m,h-LM t1/2 [1]: > 2 h

SMILES: CCN(CCO)CCCC(C)Nc1ccnc2cc(Cl)ccc12 (stereo not shown) [HCQ, hydroxychloroquine]
concentrations blocking hERG activity [2]: single-digit

SMILES: CN1CC2(CC(Cc3cccc(CNC4(c5ccc(F)cc5)CCCC4)c3)C2)C1 [Compound 21, 1-(4-Fluorophenyl)-N-[[3-[(2-methyl-2-azaspiro[3.3]heptan-6-yl)methyl]phenyl]methyl]cyclopentanamine Dihydrochloride]
half-life at 4.6 μM [1]: > 2 h

SMILES: CN1CCC(Cc2cc(CNC3(c4ccc(F)cc4)CCCC3)c(F)cc2F)CC1 [Compound 16, N-[[2,4-Difluoro-5-[(1-methyl-4-piperidyl)methyl]phenyl]methyl]-1-(4-fluorophenyl)cyclopentanamine Dihydrochloride]
half-life at 4.6 μM [1]: > 2 h

Further lines, with some results ahead:

m,h-LM % at 120 min [1]: > 95%
half-life at 4.6 μM [1]: > 2 h
SMILES: COc1cc(F)ccc1C1(NCc2cccc(CC3CCN(C)CC3)c2)CCCC1 [Compound 5, 1-(4-Fluoro-2-methoxy-phenyl)-N-[[3-[(1-methyl-4-piperidyl)methyl]phenyl]methyl]cyclopentanamine Dihydrochloride]

m,h-LM % at 120 min [1]: > 95%
half-life at 4.6 μM [1]: > 2 h
SMILES: CN1CCC(Cc2cccc(CNC3(c4ccc(F)c(F)c4)CCCC3)c2)CC1 [Compound 7, 1-(3,4-Difluorophenyl)-N-[[3-[(1-methyl-4-piperidyl)methyl]phenyl]methyl]cyclopentanamine;dihydrochloride]

m,h-LM % at 120 min [1]: > 95%
half-life at 4.6 μM [1]: > 2 h
SMILES: COc1cc(C2(NCc3cccc(CC4CCN(C)CC4)c3)CCCC2)ccc1F [Compound 9, 1-(4-Fluoro-3-methoxy-phenyl)-N-[[3-[(1-methyl-4-piperidyl)methyl]phenyl]methyl]cyclopentanamine Dihydrochloride]

half-life at 4.6 μM [1]: > 2 h
SMILES: CN1CCC(Cc2cc(CNC3(c4ccc(F)cc4)CCCC3)ccc2O)CC1 [Compound 12, 4-[[[1-(4-Fluorophenyl)cyclopentyl]amino]methyl]-2-[(1-methyl-4-piperidyl)methyl]phenol Dihydrochloride]

m,h-LM % at 120 min [1]: > 95%
half-life at 4.6 μM [1]: > 2 h
SMILES: CN1CCC(Cc2cccc(CNC3(c4ccc(F)cc4O)CCCC3)c2)CC1 [Compound 6, 5-Fluoro-2-[1-[[3-[(1-methyl-4-piperidyl)methyl]phenyl]methylamino]cyclopentyl]phenol Dihydrochloride]

m,h-LM % at 120 min [1]: > 95%
half-life at 4.6 μM [1]: > 2 h
SMILES: CN1CCC(Cc2cccc(CNC3(c4ccc(F)cc4)CCCC3)c2)CC1 [Compound 1e]
GFP-LC3-positive autophagosomes (fluorescent dots per cell) [3]: dose-dependent accumulation
in vitro anticancer activity, times higher than CQ (several tumor cell lines): up to 50 times
IC50 (breast cancer BT-474): 2.1 µM

m,h-LM % at 120 min [1]: > 95%
SMILES: CN1CCC(Cc2cccc(CNC3(c4ccc(F)c(O)c4)CCCC3)c2)CC1 [Compound 10, 2-Fluoro-5-[1-[[3-[(1-methyl-4-piperidyl)methyl]phenyl]methylamino]cyclopentyl]phenol Dihydrochloride]
